Assay: Antitumor activity against mouse TLX5 cells allografted in CBA/LAC mouse assessed as increase in life span at 12.5 mg/kg, ip from day 3 to 7 from tumor inoculation relative to control
Type: functional
Details: TLX-5, ip, 72 h, route intraperitoneal
Outline: (§1)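 TLX5 lymphoma cells implanted subcutaneously in the inguinal region of female CBA/LAC mice. Drug given as a freshly made solution in acetone–arachis oil 10/90 (v:v), intraperitoneally once daily from day 3 to 7 after tumour inoculation. Five animals per dose level, ten controls. Read-out was %ILS over controls, with analysis of variance used for significance.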
With `CCOc1ccc(/C=N/NC(=O)c2ccc(/N=N/N(C)C)cc2)cc1` the ILS at 12.5 mg/kg was 0%. In the case of `CN(C)/N=N/c1ccc(C(=O)N/N=C/c2ccccc2)cc1`, the ILS at 12.5 mg/kg is reported as 26%. Molecule `CN(C)/N=N/c1ccc(C(=O)N/N=C/c2ccc(Cl)cc2)cc1` has an ILS at 12.5 mg/kg of 4.6%. In the case of `CN(C)/N=N/c1ccc(C(=O)N/N=C/c2ccc(Br)cc2)cc1`, the ILS at 12.5 mg/kg is reported as 7.6%. In the case of `CN(C)/N=N/c1ccc(C(=O)N/N=C/c2ccc(I)cc2)cc1`, the ILS at 12.5 mg/kg is reported as 11%. `CN(C)/N=N/c1ccc(C(=O)N/N=C/c2ccccc2[N+](=O)[O-])cc1` gave an ILS at 12.5 mg/kg of 44%. `CN(C)/N=N/c1ccc(C(=O)N/N=C/c2ccc([N+](=O)[O-])cc2)cc1` showed an ILS at 12.5 mg/kg of -1%. Work on `CCO/C=N/NC(=O)c1ccc(/N=N/N(C)C)cc1` yielded an ILS at 12.5 mg/kg of 13%. With `CN(C)/N=N/c1ccc(C(N)=O)cc1` the ILS at 12.5 mg/kg was 14%.

Assay: Antitumor activity against mouse TLX5 cells allografted in CBA/LAC mouse assessed as increase in life span at 25 mg/kg, ip from day 3 to 7 from tumor inoculation relative to control
Type: functional
Details: TLX-5, ip, 72 h, route intraperitoneal
Outline: as §1
Work on `CCOc1ccc(/C=N/NC(=O)c2ccc(/N=N/N(C)C)cc2)cc1` yielded an ILS at 25 mg/kg of 13%. Work on `CN(C)/N=N/c1ccc(C(=O)N/N=C/c2ccccc2)cc1` yielded an ILS at 25 mg/kg of 24%. `CN(C)/N=N/c1ccc(C(=O)N/N=C/c2ccc(Cl)cc2)cc1` showed an ILS at 25 mg/kg of 14%. `CN(C)/N=N/c1ccc(C(=O)N/N=C/c2ccc(Br)cc2)cc1` showed an ILS at 25 mg/kg of 21%. `CN(C)/N=N/c1ccc(C(=O)N/N=C/c2ccc(I)cc2)cc1` showed an ILS at 25 mg/kg of 15%. `CN(C)/N=N/c1ccc(C(=O)N/N=C/c2ccccc2[N+](=O)[O-])cc1` showed an ILS at 25 mg/kg of 40%. `CN(C)/N=N/c1ccc(C(=O)N/N=C/c2ccc([N+](=O)[O-])cc2)cc1` showed an ILS at 25 mg/kg of -1%. `CCO/C=N/NC(=O)c1ccc(/N=N/N(C)C)cc1` gave an ILS at 25 mg/kg of 30%. In the case of `CN(C)/N=N/c1ccc(C(=O)NNC(O)c2ccc([N+](=O)[O-])cc2)cc1` (configuration not stated), the ILS at 25 mg/kg is reported as 6.5%. For `CN(C)/N=N/c1ccc(C(N)=O)cc1`, the ILS at 25 mg/kg was 55%.

Assay: Antitumor activity against mouse TLX5 cells allografted in CBA/LAC mouse assessed as increase in life span at 50 mg/kg, ip from day 3 to 7 from tumor inoculation relative to control
Type: functional
Details: TLX-5, ip, 72 h, route intraperitoneal
Outline: as §1
Molecule `CCOc1ccc(/C=N/NC(=O)c2ccc(/N=N/N(C)C)cc2)cc1` has an ILS at 50 mg/kg of 29%. In the case of `CN(C)/N=N/c1ccc(C(=O)N/N=C/c2ccccc2)cc1`, the ILS at 50 mg/kg is reported as 49%. Molecule `CN(C)/N=N/c1ccc(C(=O)N/N=C/c2ccc(Cl)cc2)cc1` has an ILS at 50 mg/kg of 40%. Work on `CN(C)/N=N/c1ccc(C(=O)N/N=C/c2ccc(Br)cc2)cc1` yielded an ILS at 50 mg/kg of 52%. With `CN(C)/N=N/c1ccc(C(=O)N/N=C/c2ccc(I)cc2)cc1` the ILS at 50 mg/kg was 40%. With `CN(C)/N=N/c1ccc(C(=O)N/N=C/c2ccccc2[N+](=O)[O-])cc1` the ILS at 50 mg/kg was 49%. For `CN(C)/N=N/c1ccc(C(=O)N/N=C/c2ccc([N+](=O)[O-])cc2)cc1`, the ILS at 50 mg/kg was 8.7%. Work on `CCO/C=N/NC(=O)c1ccc(/N=N/N(C)C)cc1` yielded an ILS at 50 mg/kg of 43%. Work on `CN(C)/N=N/c1ccc(C(=O)NNC(O)c2ccc([N+](=O)[O-])cc2)cc1` (configuration not stated) yielded an ILS at 50 mg/kg of 12%. `CN(C)/N=N/c1ccc(C(N)=O)cc1` showed an ILS at 50 mg/kg of 51%.

Assay: Antitumor activity against mouse TLX5 cells allografted in CBA/LAC mouse assessed as increase in life span at 100 mg/kg, ip from day 3 to 7 from tumor inoculation relative to control
Type: functional
Details: TLX-5, ip, 72 h, route intraperitoneal
Outline: as §1
In the case of `CCOc1ccc(/C=N/NC(=O)c2ccc(/N=N/N(C)C)cc2)cc1`, the ILS at 100 mg/kg is reported as 50%. Molecule `CN(C)/N=N/c1ccc(C(=O)N/N=C/c2ccccc2)cc1` has an ILS at 100 mg/kg of 36%. Molecule `CN(C)/N=N/c1ccc(C(=O)N/N=C/c2ccc(Cl)cc2)cc1` has an ILS at 100 mg/kg of 44%. `CN(C)/N=N/c1ccc(C(=O)N/N=C/c2ccc(Br)cc2)cc1` gave an ILS at 100 mg/kg of 52%. `CN(C)/N=N/c1ccc(C(=O)N/N=C/c2ccc(I)cc2)cc1` showed an ILS at 100 mg/kg of 54%. With `CN(C)/N=N/c1ccc(C(=O)N/N=C/c2ccccc2[N+](=O)[O-])cc1` the ILS at 100 mg/kg was 51%. Work on `CN(C)/N=N/c1ccc(C(=O)N/N=C/c2ccc([N+](=O)[O-])cc2)cc1` yielded an ILS at 100 mg/kg of 16%. Work on `CCO/C=N/NC(=O)c1ccc(/N=N/N(C)C)cc1` yielded an ILS at 100 mg/kg of -27%. `CN(C)/N=N/c1ccc(C(=O)NNC(O)c2ccc([N+](=O)[O-])cc2)cc1` (configuration not stated) showed an ILS at 100 mg/kg of 74%. `CN(C)/N=N/c1ccc(C(N)=O)cc1` gave an ILS at 100 mg/kg of 47%.

Assay: Antitumor activity against mouse TLX5 cells allografted in CBA/LAC mouse assessed as increase in life span at 200 mg/kg, ip from day 3 to 7 from tumor inoculation relative to control
Type: functional
Details: TLX-5, ip, 72 h, route intraperitoneal
Outline: as §1
Molecule `CCOc1ccc(/C=N/NC(=O)c2ccc(/N=N/N(C)C)cc2)cc1` has an ILS at 200 mg/kg of 65%. Work on `CN(C)/N=N/c1ccc(C(=O)N/N=C/c2ccccc2)cc1` yielded an ILS at 200 mg/kg of 1.8%. For `CN(C)/N=N/c1ccc(C(=O)N/N=C/c2ccc(Cl)cc2)cc1`, the ILS at 200 mg/kg was 51%. Molecule `CN(C)/N=N/c1ccc(C(=O)N/N=C/c2ccc(Br)cc2)cc1` has an ILS at 200 mg/kg of 60%. With `CN(C)/N=N/c1ccc(C(=O)N/N=C/c2ccc(I)cc2)cc1` the ILS at 200 mg/kg was -38%. Work on `CN(C)/N=N/c1ccc(C(=O)N/N=C/c2ccccc2[N+](=O)[O-])cc1` yielded an ILS at 200 mg/kg of 57%. `CN(C)/N=N/c1ccc(C(=O)N/N=C/c2ccc([N+](=O)[O-])cc2)cc1` showed an ILS at 200 mg/kg of 26%. `CN(C)/N=N/c1ccc(C(=O)NNC(O)c2ccc([N+](=O)[O-])cc2)cc1` (configuration not stated) gave an ILS at 200 mg/kg of 83%. In the case of `CN(C)/N=N/c1ccc(C(N)=O)cc1`, the ILS at 200 mg/kg is reported as 3.9%.

Assay: Antitumor activity against mouse TLX5 cells allografted in CBA/LAC mouse assessed as increase in life span at 400 mg/kg, ip from day 3 to 7 from tumor inoculation relative to control
Type: functional
Details: TLX-5, ip, 72 h, route intraperitoneal
Outline: as §1
`CCOc1ccc(/C=N/NC(=O)c2ccc(/N=N/N(C)C)cc2)cc1` gave an ILS at 400 mg/kg of 63%. `CN(C)/N=N/c1ccc(C(=O)N/N=C/c2ccccc2)cc1` showed an ILS at 400 mg/kg of -26%. Work on `CN(C)/N=N/c1ccc(C(=O)N/N=C/c2ccc(Cl)cc2)cc1` yielded an ILS at 400 mg/kg of -23%. `CN(C)/N=N/c1ccc(C(=O)N/N=C/c2ccc(Br)cc2)cc1` gave an ILS at 400 mg/kg of -35%. `CN(C)/N=N/c1ccc(C(=O)N/N=C/c2ccccc2[N+](=O)[O-])cc1` showed an ILS at 400 mg/kg of 59%. In the case of `CN(C)/N=N/c1ccc(C(=O)N/N=C/c2ccc([N+](=O)[O-])cc2)cc1`, the ILS at 400 mg/kg is reported as 20%. In the case of `CN(C)/N=N/c1ccc(C(=O)NNC(O)c2ccc([N+](=O)[O-])cc2)cc1` (configuration not stated), the ILS at 400 mg/kg is reported as 71%. In the case of `CN(C)/N=N/c1ccc(C(N)=O)cc1`, the ILS at 400 mg/kg is reported as -61%.

Assay: Antitumor activity against mouse TLX5 cells allografted in CBA/LAC mouse assessed as increase in life span at 800 mg/kg, ip from day 3 to 7 from tumor inoculation relative to control
Type: functional
Details: TLX-5, ip, 72 h, route intraperitoneal
Outline: as §1
Work on `CN(C)/N=N/c1ccc(C(=O)NNC(O)c2ccc([N+](=O)[O-])cc2)cc1` (configuration not stated) yielded an ILS at 800 mg/kg of 44%.

Source: ChEMBL document CHEMBL3244380, “Preparation and antitumor activity of 1-aryl-3,3-dimethyltriazene derivatives” (1977)
